The source made the active and inactive calls. The calls are words filed in the database; no cut-off is given here.
Columns and labels:
[1] = target: Serine/threonine-protein kinase PINK1, mitochondrial (Homo sapiens) (UniProt Q9BXM7); assay: Activation of human PINK1 in human HeLa cells overexpressing Parkin assessed as phosphorylation of ubiquitin at serine 65 at 50 uM and measured after 24 hr by Western blot analysis; type: cell-based
How it was run: (§1)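 Parkin-transfected HeLa cells received 50 μM compound for 24 h. They were then either lysed directly or given 10 μM CCCP for 3 h before lysis. Lysates were immunoblotted for Ser65-phosphorylated ubiquitin, OPA1 cleavage and GAPDH. Untreated transfected and untransfected cells served as references.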

[2] = target: Serine/threonine-protein kinase PINK1, mitochondrial (Mus musculus) (UniProt Q99MQ3); assay: Activation of mouse PINK1 in mouse astrocytes assessed ubiquitin serine 65 phosphorylation at 50 uM preincubated for 24 hrs followed by valinomycin treatment for 5 hrs by ELISA; type: cell-based; conditions: Astrocyte, time 29.0 hrs
How it was run: (§2)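 Primary cortical astrocytes came from postnatal day 3 C57BL/6J pups and were used at 70–90% confluence (7–10 days in vitro). Lysates (HEPES/NP-40 lysis, pellet resuspended in RIPA) went to pS65-Ub ELISA. Signal was normalised per μg protein (BCA); mean ± SEM, n = 8.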

[3] = target: Serine/threonine-protein kinase PINK1, mitochondrial (Mus musculus) (UniProt Q99MQ3); assay: Activation of mouse PINK1 in mouse astrocytes assessed increase in ubiquitin serine 65 phosphorylation at 50 uM incubated for 24 hrs by ELISA analysis; type: cell-based; conditions: Astrocyte, filed as activator; how it was run: as §2
[4] = tested on: HeLa; assay: Inhibition of ubiquitin phosphorylation in CCCP stimulated human HeLa cells overexpressing Parkin assessed as reduction in CCCP-induced ubiquitin phosphorylation at serine 65 at 50 uM preincubated for 24 hrs followed by CCCP stimulation for 3 hr by Western blot analysis; type: cell-based; conditions: time 27.0 hrs; how it was run: as §1
[5] = target: Serine/threonine-protein kinase PINK1, mitochondrial (Homo sapiens) (UniProt Q9BXM7); assay: Activation of PINK1 in human HeLa cells transfected with Parkin assessed as increase in Parkin phosphorylation at serine 65 at 50 uM incubated for 1 hr by Western blot analysis; type: cell-based
How it was run: (§3)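 HeLa cells transfected with Parkin were exposed to 50 μM compound for 1 h, with 10 μM CCCP for 3 h as a control. Cells were then lysed and immunoblotted for pSer65 Parkin, total Parkin, OPA1 and GAPDH (loading control). Untreated transfected and untransfected cells were included. Blots are representative of three repeat experiments.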

[6] = tested on: MEF; assay: Induction of mitophagy in wild-type PINK1 harboring mouse immortalized MEF cells overexpressing HA-tagged Parkin assessed as increase in mitophagy at 20 uM incubated for 16 hrs by flow cytometry analysis; type: functional, cell-based
How it was run: (§4)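 Immortalized MEFs from littermate PINK1 WT or KO mito-QC embryos (mCherry-GFP-FIS1 reporter), overexpressing HA-Parkin; 2.5 × 10^5 cells seeded day before, treated 16 h. Trypsinized, fixed in 3.7% formaldehyde/200 mM HEPES pH 7.0, ≥2 × 10^4 cells acquired by flow cytometry; live cells gated, percent mitophagy from GFP/mCherry ratio using untreated-cell gate; n = 3; two-way ANOVA with Sidak test.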

[7] = tested on: HeLa; assay: Induction of mitochondrial membrane depolarization in human HeLa cells overexpressing Parkin assessed as OPA1 cleavage at 10 uM and measured after 3 hrs by Western blot analysis; type: functional, cell-based
How it was run: (§5)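 Parkin-transfected HeLa (DMEM, 10% FBS, 37 °C, 5% CO2) treated 3 h with 10 μM agent (CCCP control arm), with or without 24 h pre-treatment at 50 μM. Lysed in Tris pH 7.5 buffer with phosphatase/protease inhibitors, protein by Bradford, boiled in SDS buffer, immunoblotted for pUb Ser65, OPA1 (cleavage as depolarization read-out) and GAPDH loading control.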

[8] = target: Serine/threonine-protein kinase PINK1, mitochondrial (Homo sapiens) (UniProt Q9BXM7); assay: Activation of human PINK1 in human HeLa cells overexpressing Parkin assessed as phosphorylation of ubiquitin at serine 65 at 10 uM and measured after 3 hr by Western blot analysis; type: cell-based; conditions: filed as activator; how it was run: as §5
[9] = tested on: MEF; assay: Induction of mitophagy in PINK1 knockout mouse immortalized MEF cells overexpressing HA-tagged Parkin assessed as increase in mitophagy at 20 uM incubated for 16 hrs by flow cytometry analysis; type: functional, cell-based; how it was run: as §4
[10] = tested on: HeLa; assay: Induction of mitochondrial membrane depolarization in human HeLa cells overexpressing Parkin assessed as inhibition of CCCP-induced OPA1 cleavage at 50 uM preincubated for 24 hrs followed by CCCP stimulation and measured after 3 hrs by Western blot analysis; type: functional, cell-based; conditions: time 27.0 hrs; how it was run: as §1
[11] = tested on: HeLa; assay: (§6) Induction of mitochondrial membrane depolarization in human HeLa cells transfected with YFP-Parkin assessed as prevention of niclosamide induced mitochondrial membrane potential loss at 50 uM preincubated for 24 hrs followed by niclosamide stimulation and measured after 1 hr by Hoechst 33258 staining based immunofluorescence analysis; type: functional, cell-based; conditions: time 25.0 hrs
How it was run: (§7)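 Mitochondrial membrane potential was read in YFP-Parkin HeLa cells pretreated with 50 μM compound for 24 h, then given 10 μM niclosamide or CCCP for 1 h. Medium was replaced with 5 nM TMRM plus Hoechst for 30 min at 37 °C in the dark. After a PBS wash, live cells were imaged by confocal microscopy at 37 °C, 5% CO2.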

[12] = target: T1, Serine/threonine-protein kinase Pink1, mitochondrial (Tribolium castaneum) (UniProt D6WMX4); assay: Inhibition of recombinant Tribolium castaneum PINK1 using human Parkin as substrate assessed as substrate phosphorylation upto 100 uM
T1 sequence (whole entry): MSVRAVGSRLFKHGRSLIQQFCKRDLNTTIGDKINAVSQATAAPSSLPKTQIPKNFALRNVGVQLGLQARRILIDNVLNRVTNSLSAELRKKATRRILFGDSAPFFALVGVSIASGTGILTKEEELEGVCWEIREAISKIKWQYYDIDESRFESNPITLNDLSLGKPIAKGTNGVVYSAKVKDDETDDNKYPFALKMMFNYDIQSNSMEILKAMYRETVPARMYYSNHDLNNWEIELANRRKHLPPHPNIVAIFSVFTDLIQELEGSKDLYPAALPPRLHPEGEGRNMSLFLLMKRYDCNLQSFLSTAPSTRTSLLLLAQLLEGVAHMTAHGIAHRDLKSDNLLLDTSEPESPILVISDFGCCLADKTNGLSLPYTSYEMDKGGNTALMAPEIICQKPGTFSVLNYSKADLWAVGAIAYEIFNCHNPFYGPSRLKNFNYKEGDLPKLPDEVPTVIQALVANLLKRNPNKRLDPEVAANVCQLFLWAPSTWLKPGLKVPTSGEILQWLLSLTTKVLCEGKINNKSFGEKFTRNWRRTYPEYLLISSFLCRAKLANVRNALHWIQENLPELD

[13] = tested on: HeLa; assay: Inhibition of CCCP-induced ubiquitin phosphorylation at serine 65 residue in human HeLa cells transfected with YFP-Parkin at 50 uM preincubated for 24 hrs followed by CCCP stimulation and measured after 1 hr hr by Hoechst 33258 staining based immunofluorescence analysis; type: cell-based; conditions: time 25.0 hrs
How it was run: (§8)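 YFP-Parkin HeLa cells were pretreated with 50 μM compound for 24 h, then given 10 μM CCCP or niclosamide for 1 h. Cells were fixed in chilled 4% PFA, permeabilised with 0.1% Triton, blocked in BSA, then immunostained overnight at 4 °C for pSer65-Ub and TOM20 with Hoechst. YFP-Parkin was imaged by confocal microscopy (40× oil). pUb mitochondrial localisation was quantified from images.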

[14] = tested on: HeLa; assay: Induction of mitochondrial membrane depolarization in human HeLa cells overexpressing Parkin assessed as inhibition of niclosamide-induced OPA1 cleavage at 50 uM preincubated for 24 hrs followed by niclosamide stimulation and measured after 3 hrs by Western blot analysis; type: functional, cell-based; conditions: time 27.0 hrs
[15] = tested on: MEF; assay: Induction of mitophagy in PINK1 knockout mouse immortalized MEF cells overexpressing HA-tagged Parkin assessed as increase in mitophagy at 5 uM incubated for 16 hrs by flow cytometry analysis; type: functional, cell-based
How it was run: (§9)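 Immortalised MEFs from PINK1 WT or KO mito-QC littermate embryos, overexpressing HA-Parkin, were treated for 16 h. Cells were trypsinised, fixed in 3.7% formaldehyde/200 mM HEPES pH 7.0 and analysed by flow cytometry (≥2 × 10^4 cells). Living cells were gated on scatter, and the untreated-condition gate was applied to all conditions. Percent cells undergoing mitophagy was taken from the GFP/mCherry ratio; n = 3, two-way ANOVA with Sidak test.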

[16] = target: T1, Serine/threonine-protein kinase Pink1, mitochondrial (Tribolium castaneum); assay: Inhibition of recombinant Tribolium castaneum PINK1 using human ubiquitin as substrate assessed as substrate phosphorylation upto 100 uM
[17] = tested on: HeLa; assay: Induction of mitophagy in YFP-Parkin-transfected human HeLa cells assessed as effect on ubiquitin phosphorylation at 50 uM incubated for 24 hrs by Hoechst 33258 staining based immunofluorescence analysis; type: functional, cell-based
How it was run: (§10)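 YFP-Parkin-transfected HeLa cells were left untreated or exposed to 50 μM compound alone for 24 h. Cells were PFA-fixed, Triton-permeabilised and immunostained for pSer65-Ub and TOM20 with Hoechst. Confocal imaging assessed mitochondrial fragmentation, YFP-Parkin localisation and ubiquitin phosphorylation.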

[18] = tested on: HeLa; assay: Inhibition of CCCP-induced ubiquitin phosphorylation at serine 65 residue in human HeLa cells transfected with YFP-Parkin at 50 uM preincubated for 24 hrs followed by CCCP stimulation and measured after 1 hr hr by Western blot analysis; type: cell-based; conditions: time 25.0 hrs
How it was run: (§11)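 YFP-Parkin-transfected HeLa cells were pretreated with 50 μM compound (24 h per legend, 23 h per methods), then given 10 μM CCCP or niclosamide for 1 h. Lysis used AP buffer (Tris pH 7.5, IGEPAL, protease/phosphatase inhibitors). Blots were on PVDF, milk-blocked, primary antibody overnight at 4 °C, HRP detection; probed for pUb, LC3B-I/-II and α-tubulin.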

[19] = tested on: HeLa; assay: Induction of mitophagy in human HeLa cells transfected with YFP-Parkin assessed as effect on Parkin localization at 50 uM incubated for 24 hrs by Hoechst 33258 staining based immunofluorescence analysis; type: functional, cell-based; how it was run: as §10
[20] = tested on: MEF; assay: Induction of mitophagy in wild-type PINK1 harboring mouse immortalized MEF cells overexpressing HA-tagged Parkin assessed as increase in mitophagy at 5 uM incubated for 16 hrs by flow cytometry analysis; type: functional, cell-based; how it was run: as §9
[21] = tested on: HeLa; assay: as §6, with “CCCP” for “niclosamide”; type: functional, cell-based; conditions: time 25.0 hrs; how it was run: as §7
[22] = tested on: HeLa; assay: Induction of mitophagy in human HeLa cells transfected with YFP-Parkin assessed as effect on mitochondrial fragmentation at 50 uM incubated for 24 hrs by Hoechst 33258 staining based immunofluorescence analysis; type: functional, cell-based; how it was run: as §10
[23] = tested on: HeLa; assay: Inhibition of niclosamide-induced ubiquitin phosphorylation at serine 65 residue in human HeLa cells transfected with YFP-Parkin at 50 uM preincubated for 24 hrs followed by niclosamide stimulation and measured after 1 hr hr by Hoechst 33258 staining based immunofluorescence analysis; type: cell-based; conditions: time 25.0 hrs; how it was run: as §8
[24] = tested on: HeLa; assay: Inhibition of niclosamide-induced ubiquitin phosphorylation at serine 65 residue in human HeLa cells transfected with YFP-Parkin at 50 uM preincubated for 24 hrs followed by niclosamide stimulation and measured after 1 hr hr by Western blot analysis; type: cell-based; conditions: time 25.0 hrs; how it was run: as §11
[25] = target: Serine/threonine-protein kinase PINK1, mitochondrial (Homo sapiens) (UniProt Q9BXM7); assay: Activation of PINK1 in human HeLa cells transfected with Parkin assessed as prevention of OPA1 cleavage at 50 uM incubated for 1 hr by Western blot analysis; type: cell-based; how it was run: as §3
[26] = tested on: HeLa; assay: Induction of mitophagy in human HeLa cells transfected with YFP-Parkin assessed as parkin localization in mitochondria at 50 uM preincubated for 24 hrs followed by CCCP stimulation and measured after 1 hr hr by Hoechst 33258 staining based immunofluorescence analysis; type: functional, cell-based; how it was run: as §8

Sequence of Serine/threonine-protein kinase PINK1, mitochondrial (Mus musculus) (Q99MQ3 whole entry): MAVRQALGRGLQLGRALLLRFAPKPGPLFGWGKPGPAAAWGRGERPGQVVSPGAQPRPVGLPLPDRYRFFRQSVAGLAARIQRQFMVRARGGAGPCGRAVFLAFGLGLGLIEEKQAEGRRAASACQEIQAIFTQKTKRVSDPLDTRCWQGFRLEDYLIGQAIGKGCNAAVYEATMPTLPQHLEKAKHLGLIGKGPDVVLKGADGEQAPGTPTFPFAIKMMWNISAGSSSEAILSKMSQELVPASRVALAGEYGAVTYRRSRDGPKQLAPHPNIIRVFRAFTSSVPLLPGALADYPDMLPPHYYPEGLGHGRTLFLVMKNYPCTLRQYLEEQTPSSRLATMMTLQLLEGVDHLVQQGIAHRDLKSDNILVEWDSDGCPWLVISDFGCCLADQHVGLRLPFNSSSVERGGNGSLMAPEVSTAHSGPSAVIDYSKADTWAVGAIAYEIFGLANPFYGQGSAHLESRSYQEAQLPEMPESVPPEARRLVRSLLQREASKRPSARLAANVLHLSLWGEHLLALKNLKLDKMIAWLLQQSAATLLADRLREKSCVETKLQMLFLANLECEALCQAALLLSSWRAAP
Sequence of Serine/threonine-protein kinase PINK1, mitochondrial (Homo sapiens) (Q9BXM7 whole entry): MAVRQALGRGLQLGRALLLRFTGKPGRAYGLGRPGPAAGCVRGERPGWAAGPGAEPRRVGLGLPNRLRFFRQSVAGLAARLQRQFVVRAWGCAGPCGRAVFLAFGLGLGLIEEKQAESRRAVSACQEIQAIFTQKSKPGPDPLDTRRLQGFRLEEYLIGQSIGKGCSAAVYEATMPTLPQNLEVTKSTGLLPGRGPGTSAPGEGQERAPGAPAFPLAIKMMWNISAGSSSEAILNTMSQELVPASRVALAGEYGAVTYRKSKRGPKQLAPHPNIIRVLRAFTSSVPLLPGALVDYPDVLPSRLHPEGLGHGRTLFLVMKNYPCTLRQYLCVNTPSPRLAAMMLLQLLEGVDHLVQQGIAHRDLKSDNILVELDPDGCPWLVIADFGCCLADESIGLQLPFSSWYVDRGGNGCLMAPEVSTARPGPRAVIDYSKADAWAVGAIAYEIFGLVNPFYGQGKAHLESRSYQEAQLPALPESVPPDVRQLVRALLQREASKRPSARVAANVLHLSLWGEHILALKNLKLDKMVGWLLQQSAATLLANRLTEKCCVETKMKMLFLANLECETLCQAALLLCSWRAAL

Compound: c1coc(CNc2ncnc3[nH]cnc23)c1
- Activity [1]: inactive
- Activity [2]: inactive
- Activity [3]: Active
- inhibition [4]: inactive

Compound: CC(C)Nc1ncnc2[nH]cnc12
- Activity [5]: inactive

Compound: N#CC(C#N)=NNc1cccc(Cl)c1
- Activity [6]: Active
- Activity [7]: Active
- Activity [8]: Active
- Activity [9]: inactive

Compound: OC[C@H]1O[C@@H](n2cnc3c(NCc4ccco4)ncnc32)[C@H](O)[C@@H]1O
- inhibition [10]: inactive
- Activity [11]: inactive
- inhibition [12]: inactive
- inhibition [13]: Active
- Activity [1]: inactive
- inhibition [14]: inactive
- Activity [15]: inactive
- inhibition [16]: inactive
- Activity [17]: inactive
- inhibition [18]: Active
- Activity [19]: inactive
- Activity [20]: Active
- Activity [21]: inactive
- Activity [22]: inactive
- inhibition [23]: Active
- inhibition [24]: Active
- inhibition [4]: Active

Compound: Oc1ccc(CCNc2ncnc3[nH]cnc23)cc1
- Activity [5]: inactive

Compound: CC(C)(C)CNc1ncnc2[nH]cnc12
- Activity [5]: inactive

Compound: O=C(Nc1ccc([N+](=O)[O-])cc1Cl)c1cc(Cl)ccc1O
- Activity [7]: Active
- Activity [8]: Active

Compound: CNc1ncnc2c1ncn2[C@@H]1O[C@H](CO)[C@@H](O)[C@H]1O
- Activity [25]: inactive
- Activity ([5]; filed as activator): Active
- Activity [26]: inactive
- inhibition [13]: inactive
- Activity [17]: inactive
- Activity [19]: inactive
- Activity [22]: inactive
- Activity [2]: inactive
- Activity [3]: Active

Compound: O=P(O)(O)OP(=O)(O)OP(=O)(O)OC[C@H]1O[C@@H](n2cnc3c(NCc4ccccc4)ncnc32)[C@H](O)[C@@H]1O
- inhibition [12]: inactive
- inhibition [16]: inactive
